This is an account of results in paper PMC10194142 (Virus Research, 2023).

The target of data set [1] is T1, ZIKV NS2B-NS3 protease (Zika virus, UniProt Q32ZE1).
T1 sequence (Q32ZE1 with tags, fused parts or gaps DEL1468-1489/Y1490G/V1491G/Y1492G/V1493G/K1494S/T1495G/K1497G/R1498G): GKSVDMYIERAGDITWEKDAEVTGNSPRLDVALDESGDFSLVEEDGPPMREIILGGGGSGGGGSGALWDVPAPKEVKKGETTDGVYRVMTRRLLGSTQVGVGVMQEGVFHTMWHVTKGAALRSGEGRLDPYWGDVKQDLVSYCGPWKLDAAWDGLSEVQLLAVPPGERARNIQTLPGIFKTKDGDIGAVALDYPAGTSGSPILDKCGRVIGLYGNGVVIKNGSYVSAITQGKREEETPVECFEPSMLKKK
Put plainly: ZIKV NS2B-NS3 enzyme-based fluorescence peptide cleavage assay. It is filed as biochemical. The conditions noted are these: for protease activity inhibition efficacy in screening: inhibitor concentration of 50 μM, 5 μM protease, 10 μM substrate. In short, it runs like this:
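His-tagged NS2B-NS3 protease was expressed in E. coli BL21(DE3) and purified by metal-affinity chromatography. Test compound at 6.25–100 μM was incubated with 5 μM protease in cleavage buffer for 30 min at 37 °C, then with 10 μM Boc-KKR-AMC for 1 h. AMC fluorescence was read at ex 355 / em 455 nm. Activity is expressed as % of the protease-alone control.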

Data set [2] is described as follows: Cell viability by ATPlite. The conditions noted are these: human, Huh-7 cells. It counts as cell-based. (In general: In ATP-based viability assays light output follows the ATP content of the culture.)
For data set [3], the system named is ZIKV (MR-766). Put plainly: ZIKV RNA replication in infected Huh-7 cells by RT-qPCR. It counts as cell-based, Zika virus. As to conditions: for Selectivity index (SI = CC50/EC50): Huh-7 cells; for EC50: Zika virus, Huh-7, 72 h; for inhibition of ZIKV replication (ZIKV RNA level): 0.2, 0.69, 2, 6 μM for 72 h, Huh-7, MOI 0.1.
Data set [4] deals with ZIKV. Put plainly: ZIKV-infected ICR suckling mouse model. It counts as in vivo. In short, it runs like this:
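Six-day-old ICR suckling mice (n = 6 per group) were injected intracerebrally with 10^4 pfu ZIKV. Mock mice received 60 °C heat-inactivated virus. Saline or test compound (1 or 10 mg/kg, i.c.) was given at days 1, 3 and 5 post-infection. At day 6, 0.1 g brain was lysed in RIPA for NS2B western blot. The remaining brain had H&E and IHC (NS1, Ly6C), with infiltration quantified. Data are mean ± SD.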

Data set [5] concerns the target T1, ZIKV NS2B-NS3 protease. Put plainly: Kinetic analysis of inhibition mechanism. It is filed as biochemical. The conditions noted are these: for inhibition mechanism: 75 μM compound, 5 μM protease, Boc-KKR-AMC 0 to 20 μM; for Kcat / Vmax value: protease with 75 μM compound; for Kcat: untreated protease 0.0142; for Vmax value: untreated protease 0.071. A digest of the protocol:
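Purified His-tagged NS2B-NS3 protease was expressed in E. coli BL21(DE3). 5 μM protease was preincubated with 75 μM test compound in cleavage buffer for 30 min at 37 °C. Boc-KKR-AMC at 0–20 μM was then added for 1 h at 37 °C. Released AMC was read at ex 355 / em 455 nm against an AMC standard curve. Mechanism was assigned from Lineweaver-Burk plots.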

The subject of data set [6] is ZIKV. As to conditions: plaque reduction assay; ref Chan et al., 2017; cited from earlier work. On the technique in general: In a plaque reduction assay, fewer plaques than in the control indicate reduced infectivity or spread.
The test system of data set [7] is ZIKV. As to conditions: primary placental cells, dose range of 0.2 to 1 μM; ref Tabata et al., 2016; cited from earlier work.

What is called IC50 is the midpoint of a concentration-inhibition curve. A lower IC50 goes with greater potency. With `CC(C)c1ccc(S(=O)(=O)/N=C2/C=C(NS(=O)(=O)c3ccccc3)C(=O)c3ccccc32)cc1` [Compound 10, (Z)−4-isopropyl-N-(4-oxo-3-(phenylsulfonamido)naphthalen-1(4H)-ylidene)benzenesulfonamide], in data set [1], the IC50 is > 100 µM.

For orientation: CC50 means the concentration giving 50% cytotoxicity. Lower therefore signals greater toxicity to the cells. By EC50 is commonly meant the concentration at which the effect is half-maximal. As for `Oc1cccc(-c2c3nc(c(-c4cccc(O)c4)c4ccc([nH]4)c(-c4cccc(O)c4)c4nc(c(-c5cccc(O)c5)c5ccc2[nH]5)CC4)C=C3)c1` [Temoporfin, reference compound], in data set [1], the IC50 came to 18.8 µM. Also, half-maximal cytotoxicity in data set [2] (CC50 at 48 h) was put at 61.1 µM. Moreover, in data set [3], the “Selectivity index (SI = CC50/EC50)” value is 30.53 and the EC50 is 2 µM.

Regarding `Cc1ccc(S(=O)(=O)/N=C2\C=C(NS(=O)(=O)c3ccccc3)C(=O)c3ccccc32)c(C)c1` [Compound 11, (E)−2,4-dimethyl-N-(4-oxo-3-(phenylsulfonamido)naphthalen-1(4H)-ylidene)benzenesulfonamide], the IC50 in data set [1] was > 100 µM.

As to `COc1cc(C=C2C(=O)N(c3ccc(C)cc3)C(=S)N(c3ccc(C)cc3)C2=O)cc(Br)c1O` [Compound 8, 5-(3‑bromo-4‑hydroxy-5-methoxybenzylidene)−2-thioxo-1,3-di-p-tolyldihydropyrimidine-4,6(1H,5H)-dione], in data set [1], half-maximal inhibition (IC50) was put at 6.85 µM and the “protease activity inhibition efficacy in screening” value is “better protease activity inhibition efficacy than others”. Besides, in data set [4] (1 mg/kg or 10 mg/kg on days 1, 3, 5, observed 6 days, vs saline), the “survival (protection from lethal ZIKV infection)” value is reported as “protected all ZIKV-infected suckling mice from lethal ZIKV infection”. Besides, the “clinical score (sickness)” value in data set [4] (1 mg/kg or 10 mg/kg on days 1, 3, 5, vs saline) was “a delay in the sickness induced by ZIKV infection”. Moreover, in data set [4] (6 dpi, vs saline-treated group), the “Ly6C+ monocyte infiltration in brain tissue” value is “significantly less accumulated”, the “ZIKV NS1 level in brain tissue (IHC)” value is given as “significantly decreased” and the “ZIKV NS2B protein level in brain tissue (western blot)” value is given as “significantly decreased”. For the same compound, in data set [5], the inhibition mechanism entry is “non-competitive”, the Kcat amounted to 0.00015 s⁻¹ and the Vmax value was found to be 0.045 µmol/min. Also, the CC50 at 48 h in data set [2] is > 200 µM. In addition, in data set [3], the “inhibition of ZIKV replication (ZIKV RNA level)” value (“inhibition of ZIKV replication” for short) is “could significantly inhibit ZIKV replication” and the EC50 stood at 0.52 µM.

For `COc1cc(C=C2C(=O)N(c3ccccc3)C(=S)N(c3ccccc3)C2=O)cc(I)c1OCc1ccccc1Cl` [Compound 3, 5-(4-((2-chlorobenzyl)oxy)−3-iodo-5-methoxybenzylidene)−1,3-diphenyl-2-thioxodihydropyrimidine-4,6(1H,5H)-dione], in data set [1], the IC50 was 14 µM and the “protease activity inhibition efficacy in screening” value was “better protease activity inhibition efficacy than others”. In data set [5], the inhibition mechanism result was “non-competitive”, the Kcat was determined as 0.00013 s⁻¹ and the Vmax value was 0.040 µmol/min. Also, the CC50 at 48 h in data set [2] is > 200 µM. Further, in data set [3], the “inhibition of ZIKV replication” value was “could significantly inhibit ZIKV replication” and the EC50 turned out to be 2.15 µM.

For `Cc1ccc(NC(=O)COc2ccc(C=C3C(=O)N(c4ccccc4)C(=S)N(c4ccccc4)C3=O)cc2)cc1C` [Compound 9, N-(3,4-dimethylphenyl)−2-(4-((4,6-dioxo-1,3-diphenyl-2-thioxotetrahydropyrimidin-5(2H)-ylidene)methyl)phenoxy)acetamide], in data set [1], it took 14.2 µM to reach half-maximal inhibition (IC50) and the “protease activity inhibition efficacy in screening” value was “better protease activity inhibition efficacy than others”. Besides, in data set [5], the inhibition mechanism result was “non-competitive”, the Kcat was found to be 0.000143 s⁻¹ and the Vmax value amounted to 0.043 µmol/min. The same compound gave a CC50 at 48 h in data set [2] of 61.5 µM. In data set [3], the “inhibition of ZIKV replication” value is reported as “could significantly inhibit ZIKV replication”, the “Selectivity index (SI = CC50/EC50)” value is 17.46 and the EC50 was determined as 3.52 µM.

In data set [1], `CC(=O)Oc1ccc(C=C2C(=O)N(c3ccccc3)C(=S)N(c3ccccc3)C2=O)cc1` [Compound 1, 4-((4,6-dioxo-1,3-diphenyl-2-thioxotetrahydropyrimidin-5(2H)-ylidene)methyl)phenyl acetate] returned an IC50 of 63.4 µM.

For `Cc1ccc(S(=O)(=O)/N=C2\C=C(NS(=O)(=O)c3ccccc3)C(=O)c3ccccc32)cc1` [Compound 7, (E)−4-methyl-N-(4-oxo-3-(phenylsulfonamido)naphthalen-1(4H)-ylidene)benzenesulfonamide], in data set [1], the IC50 was > 100 µM.

Take `COc1cc(C=C2C(=O)N(c3ccccc3)C(=S)N(c3ccccc3)C2=O)cc(Br)c1OCc1cccc2ccccc12` [Compound 2, 5-(3‑bromo-5‑methoxy-4-(naphthalen-1-ylmethoxy)benzylidene)−1,3-diphenyl-2-thioxodihydropyrimidine-4,6(1H,5H)-dione]: in data set [1], the IC50 turned out to be 72.5 µM.

As for `Cc1cc(C)c(S(=O)(=O)/N=C2\C=C(NS(=O)(=O)c3ccccc3)C(=O)c3ccccc32)cc1C` [Compound 6, (E)−2,4,5-trimethyl-N-(4-oxo-3-(phenylsulfonamido)naphthalen-1(4H)-ylidene)benzenesulfonamide], the IC50 in data set [1] was > 100 µM.

`CC(C)C[C@H]1C(=O)N2CCC[C@H]2[C@]2(O)O[C@](NC(=O)[C@@H]3C=C4c5cccc6[nH]c(Br)c(c56)C[C@H]4N(C)C3)(C(C)C)C(=O)N12` [bromocriptine]: the ZIKV-mediated plaque reduction in data set [6] is recorded as ~100%.

On to `CCc1ccc(S(=O)(=O)/N=C2\C=C(NS(=O)(=O)c3ccccc3)C(=O)c3ccccc32)cc1` [Compound 5, (E)−4-ethyl-N-(4-oxo-3-(phenylsulfonamido)naphthalen-1(4H)-ylidene)benzene sulfonamide], for which the IC50 in data set [1] was > 100 µM.

Regarding `O=C1C(=Cc2cc(I)c(O)c(I)c2)C(=O)N(c2ccccc2)C(=S)N1c1ccccc1` [Compound 4, 5-(4‑hydroxy-3,5-diiodobenzylidene)−1,3-diphenyl-2-thioxodihydropyrimidine-4,6(1H,5H)-dione], the IC50 in data set [1] was > 100 µM.

On to duramycin, for which the “block of ZIKV infection” value in data set [7] is given as > 80%.
